The results in this text go back to ChEMBL document CHEMBL1629542, “Epigallocatechin gallate inactivates clinical isolates of herpes simplex virus” (Antimicrob Agents Chemother, 2008).

Structures are written as SMILES.

Experiment [1] has as its system Human alphaherpesvirus 2. In words: Antiviral activity against Human herpesvirus 2 strain 333 infected in African green monkey CV1 cells assessed as log reduction in viral titer at 100 uM. In kind it is functional, CV-1. The method in brief: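 Lab strain HSV-2 333 was grown and titrated either in CV-1 cells or in Vero cells. Virus was incubated with 100 μM EGCG for 60 min, then titrated as tenfold dilutions for 5 days at 37°C with CPE scoring. Reed-Muench TCID50 of treated versus control virus gave the titer decrease. Mean of three experiments.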

Experiment [2] relates to Human alphaherpesvirus 1. The experiment is described as follows: Antiviral activity against Human herpesvirus 1 F1 infected in African green monkey Vero cells assessed as log reduction in viral titer at 100 uM.

Turning to `O=C(O[C@@H]1Cc2c(O)cc(O)cc2O[C@@H]1c1ccc(O)c(O)c1)c1cc(O)c(O)c(O)c1` [EPICATECHIN GALLATE], in experiment [1], the FC entry is on record as “>=1”.
For `O=C(O[C@@H]1Cc2c(O)cc(O)cc2O[C@H]1c1cc(O)c(O)c(O)c1)c1cc(O)c(O)c(O)c1` [GALLOCATECHIN GALLATE], the FC was 4 in experiment [1] and 3.5 in experiment [2].
